From ChEMBL document CHEMBL1156979, “The impact of polyether chain length on the iron clearing efficiency and physiochemical properties of desferrithiocin analogues” (J Med Chem, 2010)
Activity calls are given as the source filed them. The calls are words filed in the database; no cut-off is given here.

How the values were obtained:
Rattus norvegicus [1] = test: Iron-clearing efficiency in non-iron-overloaded and bile duct-cannulated Sprague-Dawley rat assessed as bile iron excretion at 300 umol/kg, po up to 24 hrs; type: functional, organism-based
Summary of the method: (§1)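 Non-iron-overloaded male Sprague-Dawley rats (400–450 g), bile duct-cannulated, given a single oral dose of 300 μmol/kg, either by gavage as monosodium salt or in capsules. Bile was collected at 3 h intervals for up to 48 h and urine every 24 h. Iron was measured by flame absorption spectroscopy. ICE = 24-h iron excretion of treated rats minus controls, divided by theoretical output (2:1 ligand:iron); percent. Mean ± SEM; one-tailed t-test.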

[2] = Ratio of iron-clearing efficiency in iron-overloaded Cebus apella at 75 umol/kg, po to iron-clearing efficiency in non-iron-overloaded and bile duct-cannulated Sprague-Dawley rat at 300 umol/kg, po; type: functional, organism-based
Summary of the method: (§2)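 Iron-overloaded Cebus apella (3.5–4 kg; iv iron dextran to about 500 mg Fe/kg, ≥60 days before use) dosed orally at 75 μmol/kg, by gavage as monosodium salt (1 equiv NaOH in distilled water) or in capsules. Feces and urine collected every 24 h from 4 days pre-drug to 5 days post-drug; iron by flame absorption spectroscopy. ICE = 2-day post-drug iron minus 4-day baseline average, divided by theoretical output (2:1 ligand:iron); percent. Performance ratio = mean primate ICE/rodent ICE.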

Rattus norvegicus [3] = test: Iron-clearing efficiency in non-iron-overloaded and bile duct-cannulated Sprague-Dawley rat assessed as urine iron excretion at 300 umol/kg, po after 24 hrs relative to control; type: functional
Sapajus apella [4] = test: Iron-clearing efficiency in iron-overloaded Cebus apella at 75 umol/kg, po measured daily once for 2 days by flame absorption spectroscopy relative to control; type: functional; summary of the method: as §2
Rattus norvegicus [5] = test: Iron-clearing efficiency in non-iron-overloaded and bile duct-cannulated Sprague-Dawley rat at 300 umol/kg, po after 24 hrs relative to control; type: functional; summary of the method: as §1
Sapajus apella [6] = test: Iron-clearing efficiency in iron-overloaded Cebus apella assessed as feces iron excretion at 75 umol/kg, po measured daily once for 5 days by lame absorption spectroscopy relative to control; type: functional
Rattus norvegicus [7] = test: Iron-clearing efficiency in non-iron-overloaded and bile duct-cannulated Sprague-Dawley rat assessed as time required to maximum bile iron excretion at 300 umol/kg, po; type: functional; summary of the method: as §1
Sapajus apella [8] = test: Iron-clearing efficiency in iron-overloaded Cebus apella assessed as urine iron excretion at 75 umol/kg, po measured daily once for 5 days by lame absorption spectroscopy relative to control; type: functional
Rattus norvegicus [9] = test: Iron-clearing efficiency in non-iron-overloaded and bile duct-cannulated Sprague-Dawley rat assessed as bile iron excretion at 300 umol/kg, po after 24 hrs relative to control; type: functional; summary of the method: as §1
Rattus norvegicus [10] = test: Iron-clearing efficiency in non-iron-overloaded and bile duct-cannulated Sprague-Dawley rat assessed as urine iron excretion at 300 umol/kg, po after 48 hrs relative to control; type: functional
Rattus norvegicus [11] = test: Iron-clearing efficiency in non-iron-overloaded and bile duct-cannulated Sprague-Dawley rat at 300 umol/kg, po after 48 hrs relative to control; type: functional; summary of the method: as §1
Rattus norvegicus [12] = test: Iron-clearing efficiency in non-iron-overloaded and bile duct-cannulated Sprague-Dawley rat assessed as reduction of renal iron content at 384 umol/kg, po qd for 10 days administered as gelatin capsules relative to control; type: functional; parameters: scale not given: the % may be the effect or the level left
Rattus norvegicus [13] = test: Iron-clearing efficiency in non-iron-overloaded and bile duct-cannulated Sprague-Dawley rat assessed as reduction of liver iron content at 384 umol/kg, po qd for 10 days administered as monosodium salt relative to control; type: functional; parameters: scale not given: the % may be the effect or the level left
Rattus norvegicus [14] = test: Iron-clearing efficiency in non-iron-overloaded and bile duct-cannulated Sprague-Dawley rat assessed as reduction of cardiac iron content at 384 umol/kg, po qd for 10 days administered as monosodium salt relative to control; type: functional, Heart; parameters: scale not given: the % may be the effect or the level left
Rattus norvegicus [15] = test: Toxicity in Sprague-Dawley rat assessed as histopathological examination at 384 umol/kg, po qd for 10 days measured after 24 hrs last post dose; type: organism-based; details: in vivo
Summary of the method: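 Male Sprague-Dawley rats (300–350 g), fasted overnight, were dosed orally once daily for 10 d. Dosing was 384 μmol/kg/d (capsules or by gavage as monosodium salt) or 192 μmol/kg/d (capsules). Age-matched untreated controls. Rats were euthanized 24 h after the last dose (day 11), and extensive tissues were examined histopathologically.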

Rattus norvegicus [16] = test: Iron-clearing efficiency in non-iron-overloaded and bile duct-cannulated Sprague-Dawley rat assessed as reduction of renal iron content at 384 umol/kg, po qd for 10 days administered as monosodium salt relative to control; type: functional; parameters: scale not given: the % may be the effect or the level left
Rattus norvegicus [17] = test: Iron-clearing efficiency in non-iron-overloaded and bile duct-cannulated Sprague-Dawley rat assessed as reduction of cardiac iron content at 384 umol/kg, po qd for 10 days administered as gelatin capsules relative to control; type: functional, Heart; parameters: scale not given: the % may be the effect or the level left
Rattus norvegicus [18] = test: Toxicity in Sprague-Dawley rat assessed as histopathological examination at 384 umol/kg, po qd for 10 days; details: in vivo, 240 h
Rattus norvegicus [19] = test: Iron-clearing efficiency in non-iron-overloaded and bile duct-cannulated Sprague-Dawley rat assessed as bile iron excretion at 300 umol/kg, po after 48 hrs relative to control; type: functional
Summary of the method: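 Male Sprague-Dawley rats (400–450 g), non-iron-overloaded and bile duct-cannulated, were dosed orally at 300 μmol/kg, either by gavage as the monosodium salt (1 equiv NaOH added to the free acid in distilled water) or in capsules. Bile was collected at 3 h intervals for up to 48 h and urine at 24 h intervals. Iron efficiency was calculated as treated minus control iron excretion, divided by the theoretical output for a 2:1 ligand:iron complex, expressed as %; values are mean ± SEM.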

Rattus norvegicus [20] = test: Iron-clearing efficiency in non-iron-overloaded and bile duct-cannulated Sprague-Dawley rat assessed as reduction of liver iron content at 384 umol/kg, po qd for 10 days administered as gelatin capsules relative to control; type: functional; parameters: scale not given: the % may be the effect or the level left
Sapajus apella [21] = test: Iron-clearing efficiency in iron-overloaded Cebus apella assessed as urine iron excretion at 150 umol/kg, po measured daily once for 5 days by lame absorption spectroscopy relative to control; type: functional
Sapajus apella [22] = test: Iron-clearing efficiency in iron-overloaded Cebus apella at 150 umol/kg, po measured daily once for 2 days by flame absorption spectroscopy relative to control; type: functional
Rattus norvegicus [23] = test: Iron-clearing efficiency in non-iron-overloaded and bile duct-cannulated Sprague-Dawley rat assessed as bile iron excretion at 300 umol/kg, po up to 12 hrs; type: functional, organism-based; summary of the method: as §1
Sapajus apella [24] = test: Iron-clearing efficiency in iron-overloaded Cebus apella assessed as feces iron excretion at 150 umol/kg, po measured daily once for 5 days by lame absorption spectroscopy relative to control; type: functional
Rattus norvegicus [25] = test: Iron-clearing efficiency in non-iron-overloaded and bile duct-cannulated Sprague-Dawley rat assessed as bile iron excretion at 150 umol/kg, po after 24 hrs relative to control; type: functional
[26] = Octanol-water partition coefficient, log P in Tris buffer at pH 7.4 by shake flask method; type: physicochemical
Summary of the method: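 Octanol/water partition was measured at pH 7.4 (Tris buffer) by the shake-flask direct method. The fraction of drug in octanol is expressed as log P_app.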

Rattus norvegicus [27] = test: Iron-clearing efficiency in non-iron-overloaded and bile duct-cannulated Sprague-Dawley rat assessed as urine iron excretion at 150 umol/kg, po after 24 hrs relative to control; type: functional
Rattus norvegicus [28] = test: Iron-clearing efficiency in non-iron-overloaded and bile duct-cannulated Sprague-Dawley rat at 150 umol/kg, po after 24 hrs relative to control; type: functional
[29] = Ratio of iron-clearing efficiency in iron-overloaded Cebus apella to iron-clearing efficiency in non-iron-overloaded Sprague-Dawley rat at 150 umol/kg, po; type: functional
[30] = Ratio of iron-clearing efficiency in iron-overloaded Cebus apella at 75 umol/kg, po to iron-clearing efficiency in non-iron-overloaded and bile duct-cannulated Sprague-Dawley rat at 300 umol/kg, po after 48 hrs; type: functional, organism-based; summary of the method: as §2
Rattus norvegicus [31] = test: Iron-clearing efficiency in non-iron-overloaded and bile duct-cannulated Sprague-Dawley rat assessed as reduction of liver iron stores at 384 umol/kg, po qd for 10 days
Rattus norvegicus [32] = test: Iron-clearing efficiency in non-iron-overloaded and bile duct-cannulated Sprague-Dawley rat assessed as time required to maximum bile iron excretion at 300 umol/kg, po after 12 to 15 hrs; type: functional, organism-based; summary of the method: as §1
Rattus norvegicus [33] = test: Iron-clearing efficiency in non-iron-overloaded and bile duct-cannulated Sprague-Dawley rat assessed as reduction of pancreatic iron content at 384 umol/kg, po qd for 10 days administered as monosodium salt; type: functional, organism-based
Summary of the method: (§3)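 Male Sprague-Dawley rats (300–350 g) were fasted overnight and dosed orally once daily for 10 d. Dosing was 384 μmol/kg/d in gelatin capsules (n = 5) or by gavage as monosodium salt (n = 10), or 192 (n = 6) or 384 μmol/kg/d (n = 5) in capsules. Rats were fed ~3 h post-dose. Age-matched untreated controls (n = 12). Kidney, liver, heart and pancreas were taken on day 11, wet-ashed (120 °C, then H2O2), and iron was measured by flame absorption spectroscopy.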

Sapajus apella [34] = test: Iron-clearing efficiency in iron-overloaded Cebus apella assessed as reduction of liver iron stores at 384 umol/kg, po qd for 28 days; type: functional, organism-based
Rattus norvegicus [35] = test: Iron-clearing efficiency in non-iron-overloaded and bile duct-cannulated Sprague-Dawley rat assessed as reduction of pancreatic iron content at 384 umol/kg, po qd for 10 days administered as gelatin capsules; type: functional, organism-based; summary of the method: as §3
Rattus norvegicus [36] = test: Iron-clearing efficiency in non-iron-overloaded and bile duct-cannulated Sprague-Dawley rat assessed as bile iron excretion at 300 umol/kg, po up to 48 hrs; type: functional, organism-based; summary of the method: as §1
Rattus norvegicus [37] = test: Iron-clearing efficiency in non-iron-overloaded and bile duct-cannulated Sprague-Dawley rat assessed as complete bile iron excretion at 300 umol/kg, po; type: functional; summary of the method: as §1

Structure (SMILES): COCCOCCOCCOCCOc1ccc(C2=N[C@@](C)(C(=O)[O-])CS2)c(O)c1.[Na+]
- Activity (Rattus norvegicus [1]): Active
- Ratio [2]: 0.8
- Activity (Rattus norvegicus [3]): 1%
- Activity (Sapajus apella [4]): 9.8%
- Activity (Rattus norvegicus [5]): 12%
- Activity (Sapajus apella [6]): 52%
- Time (Rattus norvegicus [7]): 6 h
- Activity (Sapajus apella [8]): 48%
- Activity (Rattus norvegicus [9]): 99%

Structure (SMILES): COCCOCCOc1ccc(C2=N[C@@](C)(C(=O)O)CS2)c(O)c1 [SP-420]
- Activity (Rattus norvegicus [10]): 3%
- Activity (Rattus norvegicus [11]): 26.7%
- Activity (Rattus norvegicus [12]): 7.4%
- Activity (Rattus norvegicus [13]): >35%
- Activity (Rattus norvegicus [14]): 9.9%
- Activity (Rattus norvegicus [15]): Non-toxic
- Activity (Rattus norvegicus [16]): 24.8%
- Activity (Rattus norvegicus [17]): 6.9%
- Activity (Rattus norvegicus [18]): Toxic
- Activity (Rattus norvegicus [19]): 97%
- Activity (Rattus norvegicus [20]): >35%

Structure (SMILES): COCCOCCOc1ccc(C2=N[C@@](C)(C(=O)[O-])CS2)c(O)c1.[Na+]
- Activity (Sapajus apella [4]): 26.3%
- Activity (Sapajus apella [6]): 83%
- Activity (Sapajus apella [8]): 7%

Structure (SMILES): COCCOCCOCCOc1ccc(C2=N[C@@](C)(C(=O)O)CS2)c(O)c1
- Activity (Sapajus apella [21]): 4%
- Activity (Sapajus apella [22]): 25.4%
- Time (Rattus norvegicus [7]): 3 h
- Activity (Rattus norvegicus [23]): Active
- Activity (Sapajus apella [24]): 96%

Structure (SMILES): C[C@]1(C(=O)O)CSC(c2ncccc2O)=N1 [DESFERRITHIOCIN]
- Activity (Rattus norvegicus [25]): 93%
- Activity (Sapajus apella [21]): 22%
- Activity (Sapajus apella [22]): 16.1%
- logD [26]: -1.77
- Activity (Rattus norvegicus [27]): 7%
- Activity (Rattus norvegicus [28]): 5.5%
- Ratio [29]: 2.9
- Activity (Sapajus apella [24]): 78%

Structure (SMILES): COCCOCCOc1ccc(C2=N[C@@](C)(C(=O)O)CS2)c(O)c1
- Ratio [30]: 1
- Activity (Rattus norvegicus [31]): Active
- Activity (Rattus norvegicus [32]): inactive
- Activity (Rattus norvegicus [33]): Active
- Activity (Sapajus apella [34]): Active
- Activity (Rattus norvegicus [35]): inactive
- Activity (Rattus norvegicus [36]): Active

Structure (SMILES): C[C@]1(C(=O)[O-])CSC(c2ccc(O)cc2O)=N1.[Na+] [DEFERITRIN SODIUM]
- Activity (Sapajus apella [21]): 12%
- Activity (Sapajus apella [22]): 16.8%
- Time (Rattus norvegicus [7]): 3 h
- Time (Rattus norvegicus [37]): 9 h
- Activity (Sapajus apella [24]): 88%

Structure (SMILES): COc1ccc(C2=N[C@@](C)(C(=O)[O-])CS2)c(O)c1.[Na+]
- Activity (Sapajus apella [21]): 9%
- Activity (Sapajus apella [22]): 24.4%
- Activity (Sapajus apella [24]): 91%
